Source: ChEMBL document CHEMBL1122433, “1-(4-Aminobenzyl)-and 1-(4-aminophenyl)isoquinoline derivatives: synthesis and evaluation as potential irreversible cyclic nucleotide phosphodiesterase inhibitors” (J Med Chem, 1983)

Columns and labels:
Phosphodiesterase 1 [1] = molecular target: Phosphodiesterase 1 (Bos taurus, UniProt Q01061+P14100); assay: Inhibitory activity against cyclic nucleotide phosphodiesterase in bovine heart carried out at 37 C with cAMP […] as substrate.; format: tissue-based
Procedure, shortened: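 Crude bovine heart phosphodiesterase containing protein activator and calcium. Assay used 1 µM cAMP substrate with separation of 5'-AMP on Dowex resin. Time and protein adjusted to keep hydrolysis under 25%. I50 interpolated from at least five inhibition values against log inhibitor concentration (10^-7 to 10^-4 M). Triplicate assays, 3-5 experiments, mean ± standard error.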

Phosphodiesterase 1 [2] = molecular target: T1, Phosphodiesterase 1 (Rattus norvegicus, UniProt Q63421+Q9EPR9+Q01066); assay: Inhibition of Ca-dependent phosphodiesterase from Rat cerebral cortex using 1 uM cAMP; format: tissue-based
Procedure, shortened: (§1)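 Calcium-dependent enzyme from female Sprague-Dawley rat (200-250 g) cerebral cortex crude extract, taken by Sephadex G-200 gel filtration. Activity measured by polyacrylamide-boronate affinity gel chromatography with 1 µM cAMP or cGMP as substrate. Time and protein adjusted to keep hydrolysis under 25%. I50 interpolated from at least five inhibition values against log inhibitor concentration (10^-7 to 10^-4 M). Triplicate assays, 3-5 experiments, mean ± standard error.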

Phosphodiesterase 1 [3] = molecular target: T1, Phosphodiesterase 1; assay: Inhibition of Ca-dependent phosphodiesterase from Rat cerebral cortex using 1 uM cGMP; format: tissue-based; procedure, shortened: as §1
[4] = molecular target: T2, Phosphodiesterase 1 (Rattus norvegicus) (UniProt Q63421+Q9EPR9+Q01066); assay: Inhibition of Ca-dependent phosphodiesterase from rat cerebral cortex with 1 uM cGMP without compound, after pre-incubation with 2 or 25 uM (negative control); format: functional, tissue-based; set-up: scale not given: the % may be the effect or the level left
Procedure, shortened: (§2)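 Purified calcium-dependent enzyme from rat cerebral cortex (Sephadex G-200 fraction) preincubated with inhibitor at the stated concentration. It was then diluted 1000-fold and assayed with 1 µM cGMP by polyacrylamide-boronate gel chromatography. Assays ran either without further drug or with drug re-added at the preincubation concentration. Activity was compared with enzyme preincubated without inhibitor.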

[5] = molecular target: T2, Phosphodiesterase 1 (Rattus norvegicus); assay: Inhibition of Ca-dependent phosphodiesterase from rat cerebral cortex at 2 uM with 1 uM cGMP, after pre-incubation at 2 uM; format: functional, tissue-based; set-up: scale not given: the % may be the effect or the level left; procedure, shortened: as §2
[6] = molecular target: T2, Phosphodiesterase 1 (Rattus norvegicus); assay: Inhibition of Ca-dependent phosphodiesterase from rat cerebral cortex at 25 uM with 1 uM cGMP, after pre-incubation at 25 uM; format: functional, tissue-based; set-up: scale not given: the % may be the effect or the level left; procedure, shortened: as §2

Structure (SMILES)	I50 (Phosphodiesterase 1 [1])	I50 (Phosphodiesterase 1 [2])	I50 (Phosphodiesterase 1 [3])	Activity [4]	Activity [5]	Activity [6]
COC(=O)/C=C\C(=O)Nc1ccc(Cc2nccc3cc(OC)c(OC)cc23)cc1	4 µM					
COc1cc2ccnc(-c3ccc(NCCCl)cc3)c2cc1OC	3.5 µM	2.9 µM	12 µM	102%	21%	
COc1ccc(Cc2nccc3cc(OC)c(OC)cc23)cc1OC [PAPAVERINE]	8.8 µM	12 µM	21 µM			
COc1cc2ccnc(-c3ccc(N(CCCl)CCCl)cc3)c2cc1OC	5.2 µM	7.3 µM	15 µM	100%		45%
COC(=O)/C=C/C(=O)Nc1ccc(-c2nccc3cc(OC)c(OC)cc23)cc1	14 µM	35 µM	> 100 µM	100%		104%
COc1cc2ccnc(Cc3ccc(NCCCl)cc3)c2cc1OC	4.1 µM					
COc1cc2ccnc(Cc3ccc(N)cc3)c2cc1OC	7.7 µM					
C=CC(=O)Nc1ccc(Cc2nccc3cc(OC)c(OC)cc23)cc1	10 µM					
COc1cc2ccnc(-c3ccc(NC(=O)CCl)cc3)c2cc1OC	5 µM	2.3 µM	6.8 µM	105%	19%	
COc1cc2ccnc(Cc3ccc(N(CCCl)CCCl)cc3)c2cc1OC	5.3 µM					

Now from value to compound:

I50 (Phosphodiesterase 1 [1])	I50 (Phosphodiesterase 1 [2])	I50 (Phosphodiesterase 1 [3])	Activity [4]	Activity [5]	Activity [6]	Structure (SMILES)
7.4 µM	3.4 µM	2.1 µM	103%	16%		COc1cc2ccnc(-c3ccc(N)cc3)c2cc1OC
8 µM						COC(=O)/C=C/C(=O)Nc1ccc(Cc2nccc3cc(OC)c(OC)cc23)cc1
5.3 µM	1.7 µM	1.1 µM	99%	14%		COC(=O)/C=C\C(=O)Nc1ccc(-c2nccc3cc(OC)c(OC)cc23)cc1
3.9 µM						COc1cc2ccnc(Cc3ccc(NC(=O)CCl)cc3)c2cc1OC
12 µM	10 µM	30 µM	103%		50%	C=CC(=O)Nc1ccc(-c2nccc3cc(OC)c(OC)cc23)cc1
